DENV2 CPE: protects cells from dengue virus 2 cytopathic effect; DENV2-infected cells, cytopathic effect rescue, plate reader; CPE inhibition, % at 9.99 µM; actives 1.7% (n = 350,000); AID 651640; in the data active = CPE inhibition above about 20%, passing the limit was not always enough; inconclusive = no clear call, values can overlap the other calls; tested in BHK-21 cells;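 also: 0% = median of neutral control wells and 100% = median of positive control wells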
FGF22 binding: shifts melting point of recombinant human FGF22; Q9HCT0; recombinant FGF22 thermal shift, SYPRO orange fluorescence; percent of sucrose octasulfate shift, DMSO zero; activity (Tm shift, normalised), % at 9.99 µM; actives 1.5% (n = 340,000); AID 651658;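 active = mean Tm shift, scaled 0 neutral to 100 positive control, at about 1.3% or above, every replicate too, limit read from the data; inconclusive = no clear call, values can overlap the other calls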
E-sel inducer: induces E-selectin expression in human endothelial cells | AID 686992 | actives 0.37% (n = 260,000) | HUVEC E-selectin immunofluorescence imaging; normalized: neutral wells 0, TNF-alpha wells 100 | P16581 | activation, % at 7.58 µM;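 active = mean E-selectin-positive cell signal at least 10% of the positive control, reached in at least 60% of replicates, without over 20% cell loss; inconclusive = no rule given, readout overlaps actives, possibly toxicity-flagged; inactive = the rest, including those meeting only one limit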
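Read-out: % PE-positive cells | Test system: HUVEC | Doses: One compound dose added by pin transfer | Buffer or medium: EGM-2 over gelatin coat | Signal: Immunofluorescence imaging | Benchmarks: TNF-alpha, DMSO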
F508del corr: CFTR F508del correction in bronchial cells | activity (quench increase), % at 7.58 µM | CFBE cells, YFP halide quenching; stimulated with forskolin plus potentiator P3; % fluorescence drop versus neutral controls | AID 720511 | actives 0.36% (n = 350,000);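 active = mean added fluorescence quench of at least 8% versus neutral control, with both replicates also reaching 8%; inconclusive = only one of the mean or replicate conditions met; inactive = mean below 8% and not both replicates reaching 8%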;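 also: cells transiently co-express mutant CFTR-F508del with the halide-sensitive YFP; corrector assay measuring rescue of mutant channel to the surface after 24 h compound exposure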
ERAP1 HTS inh: inhibitors of human ERAP1 aminopeptidase | actives 0.15% (n = 340,000) | inhibition, % at 10.7 µM | AID 652197 | Q9NZ08 | recombinant ERAP1, Leu-AMC fluorescence, 60 min;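 active = mean replicate inhibition of at least 30%, or all replicates individually reaching that 30% level; inactive = mean below 30% and not every replicate reaching it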;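 also: 0% = neutral control wells and 100% = L-leucinethiol positive control wells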
Target sequence (Q9NZ08 whole entry, looked up): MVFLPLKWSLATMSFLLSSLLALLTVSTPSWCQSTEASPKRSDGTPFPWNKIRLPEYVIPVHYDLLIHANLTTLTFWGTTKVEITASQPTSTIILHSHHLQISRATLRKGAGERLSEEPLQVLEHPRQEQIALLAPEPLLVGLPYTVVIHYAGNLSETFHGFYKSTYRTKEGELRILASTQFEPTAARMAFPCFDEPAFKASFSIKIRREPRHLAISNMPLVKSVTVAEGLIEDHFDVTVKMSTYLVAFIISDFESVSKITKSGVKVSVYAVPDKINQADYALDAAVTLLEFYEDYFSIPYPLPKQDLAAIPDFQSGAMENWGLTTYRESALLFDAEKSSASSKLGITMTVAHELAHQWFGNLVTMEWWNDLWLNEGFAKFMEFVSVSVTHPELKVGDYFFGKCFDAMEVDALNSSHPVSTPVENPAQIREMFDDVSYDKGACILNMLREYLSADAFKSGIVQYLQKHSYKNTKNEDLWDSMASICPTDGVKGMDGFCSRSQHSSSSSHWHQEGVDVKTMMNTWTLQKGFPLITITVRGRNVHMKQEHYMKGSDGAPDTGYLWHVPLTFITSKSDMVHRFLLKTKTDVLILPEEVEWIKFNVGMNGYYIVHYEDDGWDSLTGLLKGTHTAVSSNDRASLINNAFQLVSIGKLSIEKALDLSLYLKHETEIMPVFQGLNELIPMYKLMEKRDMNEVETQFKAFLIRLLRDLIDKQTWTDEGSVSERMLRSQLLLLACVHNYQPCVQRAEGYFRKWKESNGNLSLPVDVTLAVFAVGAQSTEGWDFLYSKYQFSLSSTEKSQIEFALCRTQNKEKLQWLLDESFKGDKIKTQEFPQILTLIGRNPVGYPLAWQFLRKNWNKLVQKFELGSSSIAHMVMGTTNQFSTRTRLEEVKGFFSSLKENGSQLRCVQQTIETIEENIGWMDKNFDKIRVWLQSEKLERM
The depositor's hits bear a star; ? = inconclusive; . = no result given; ! = a repeat was not active. This is a sample that favours compounds with a hit; in the whole collection about 3.7% have one here.

SMILES	DENV2 CPE	FGF22 binding	E-sel inducer	F508del corr	ERAP1 HTS inh
CC[C@]12c3[nH]c4cc(CCC(=O)N(C)C)ccc4c3CCN1C(=O)[C@@H](CC(=O)NCCc1ccccn1)C[C@@H]2C(=O)N1CCN(C(=O)c2ccco2)CC1	34.8*	0.1	0.5	2.6	2.5
O=S(=O)(c1ccc(S(=O)(=O)N2CCOCC2)cc1)N1CCCC1	-1.2	43.2*	.	-0.9	2.2
Cc1ccc2c(c1)c1nnc(SCC(=O)Nc3ccccc3C(F)(F)F)nc1n2CC(=O)O	-0.4	0.4	.	-0.3	-1.0
O=C(Nc1ccc2c(c1)[C@H]1C[C@@H](CC(=O)N3CCOCC3)O[C@@H](CO)[C@H]1O2)NC1CCCC1	-3.1	0.0	-0.1	0.7	-1.1
N#Cc1cc(Sc2ccccn2)c([N+](=O)[O-])cc1C#N	12.0	0.2	3.5	12.5*	5.8
O=C(C[C@@H]1CC[C@@H]2[C@H](COC[C@H](O)CN2Cc2cccc(Cl)c2)O1)N1CCOCC1	103.1*	-0.2	-0.1	0.0	-1.3
C[C@@H]1CCCCO[C@@H](CN(C)S(=O)(=O)c2ccc(Cl)cc2)[C@H](C)CN([C@@H](C)CO)C(=O)c2cc(NC(=O)Nc3ccc(C(F)(F)F)cc3)ccc2O1	35.5*	-0.1	0.4	2.4	.
Cc1ccc(NC(=O)CN(C)C(=O)c2ccc(NC(=O)CC3SC(N4CCCC4)=NC3=O)cc2)cc1 (configuration not stated)	4.6	44.3*	0.6	-1.9	-2.1
Cc1cc([N+](=O)[O-])nn1CC(=O)N1CCOCC1	-6.5	0.2	0.1	0.5	-0.4
COc1ccc(N(CC(=O)Nc2ccccc2C)S(=O)(=O)c2ccccc2[N+](=O)[O-])c(OC)c1	-1.0	0.1	.	.	10.2
C[C@H]1CN([C@@H](C)CO)C(=O)CCCn2nncc2CO[C@H]1CN(C)C(=O)Nc1cccc(F)c1	-12.3	-0.3	-0.3	-2.3	-1.0
O=C(NC1CCCC1)N1CCCCN2[C@@H](CO)[C@H](c3ccc(-c4ccccc4)cc3)[C@@H]2C1	18.2	-0.2	-0.4	-2.7	0.8
CCCNC(=O)Nc1ccc2c(c1)C(=O)N(C)C[C@H](OC)[C@H](C)CN(C)[C@@H](C)CO2	101.4*	-0.4	0.0	2.1	1.4
COc1ccc(S(=O)(=O)N[C@H]2CC[C@@H](CCNC(=O)CN3CCOCC3)O[C@H]2CO)cc1	94.0*	-0.1	0.0	-1.0	-1.7
C=CC[C@@H](CC(=O)NCCO)C(=O)N[C@@H](C)COC(=O)[C@H](CC=C)CC(=O)OC(C)(C)C	46.4*	-0.3	.	1.3	-6.9
CCOC(=O)C(=O)C1=C(N2CCOCC2)/C(=C\c2cccc([N+](=O)[O-])c2)CC1	11.4	0.2	.	0.4	0.0
O=C(C[C@@H]1C[C@@H]2c3cc(NC(=O)Nc4ccccc4F)ccc3O[C@@H]2[C@@H](CO)O1)NC1CCCCC1	0.4	0.1	0.5	-3.8	0.7
Cc1noc(C)c1NC(=O)Nc1ccc2c(c1)C(=O)N([C@@H](C)CO)C[C@@H](C)[C@H](CN(C)CC1CCCCC1)OCCCC[C@H](C)O2	-1.5	-0.3	1.1	-2.2	-0.4
N#Cc1ccc(-c2ccc([C@H]3[C@@H](CO)N4CCCCN(C(=O)Nc5ccc(F)cc5)C[C@H]34)cc2)cc1	3.1	0.2	-0.5	-0.2	1.9
CCOc1ccccc1NC(=O)C(NCC1(N2CCCCC2)CCCCC1)c1ccccc1 (configuration not stated)	6.3	43.6*	1.1	0.8	1.7
O=C(c1ccc(Cl)cc1)N1CCN=C1c1ccccc1	-6.3	0.1	.	-5.1	-1.2
O=C(CN1CCOCC1)NCC[C@H]1CC[C@H](NC(=O)Cc2ccccn2)[C@@H](CO)O1	24.4*	0.0	0.3	2.0	1.8
COc1cc(Cl)c(CC(=O)c2c[nH]c3ccccc23)cc1OC	-4.7	-0.1	-0.1	0.3	-2.5
CN1CCN(/N=C/c2ccc(OCc3ccccc3)cc2)CC1	23.5*	-0.1	1.6	-0.4	6.1
O=C(NC[C@@H]1[C@@H](c2ccccc2)[C@@H](CO)N1Cc1cccnc1)C1CCCC1	1.4	.	0.1	-2.1	-1.2
SMILES	DENV2 CPE	FGF22 binding	E-sel inducer	F508del corr	ERAP1 HTS inh
CNC(=O)/C(C#N)=C/c1ccc(-c2ccc(Cl)cc2)o1	7.2	1.5*	3.3	1.9	-1.5
CCN(CC)C(=O)c1sc(NC(=O)c2c(OC)cccc2OC)c(C#N)c1C	0.0	0.4	.	2.9	4.7
O=C(COC(=O)c1cccs1)NCC1CCCCC1	-3.4	43.4*	.	-1.7	0.2
Cc1ccc(S(=O)(=O)N2CCN(C(=O)c3ccc(S(=O)(=O)N4CCCC4)cc3)CC2)cc1	15.9	0.0	.	.	0.0
O=C(CSc1n[nH]c(-c2ccccc2)n1)NCc1cccc(C(=O)O)c1	0.0	42.9*	.	0.9	1.6
CCOn1c(=O)c(-c2cccc([N+](=O)[O-])c2)[n+]([O-])c2ccccc21	2.7	43.8*	.	0.4	-3.3
COc1cc(C(=O)NC(C)c2cc(C)ccc2C)ccc1OCC(=O)N1CCOCC1 (configuration not stated)	0.6	0.1	144.3*	-1.0	16.3
CC(C)[C@@H]1COCc2cn(nn2)CC[C@H](Cc2ccccc2)C(=O)N1	5.2	-0.3	0.1	.	2.1
COc1ccc2[nH]c(C(=O)N/N=C/c3ccc(O)cc3O)cc2c1	-6.3	1.0	.	12.0*	1.4
Cc1cccc(C(C(N)=O)c2ncc(C(F)(F)F)cc2Cl)c1 (configuration not stated)	9.9	43.6*	0.9	-2.6	-8.8
COCC#Cc1cnc2c(c1)C(=O)N([C@H](C)CO)C[C@@H](C)[C@@H](CN(C)C(=O)CCN1CCCCC1)O2	-4.6	1.1	0.1	-1.5	-3.3
COCc1cn(CC[C@@H]2CC[C@H](NC(=O)Nc3ccc(Cl)cc3)[C@@H](CO)O2)nn1	-4.1	0.0	0.3	-0.5	2.9
CCOc1ccc2[nH]cc(S(=O)(=O)c3ccc(C)cc3)c(=O)c2c1	60.4*	0.0	1.7	3.6	0.3
COc1ccc2c3c([nH]c2c1)[C@H](CO)N(Cc1ccccc1F)CC31CN(C(=O)C2CCC2)C1	9.1	0.0	-0.7	1.3	-0.1
O=C(O)c1ccccc1Nc1ccccc1C(=O)O	-2.6	0.0	.	-1.8	1.5
C[C@@H]1CN([C@@H](C)CO)C(=O)Cc2cc(NS(=O)(=O)c3ccc(F)cc3)ccc2O[C@H]1CN(C)S(=O)(=O)c1cccs1	-3.4	-0.4	0.2	-0.9	1.8
C[C@@H]1CN([C@@H](C)CO)C(=O)c2cc(NC(=O)Cc3cn(C)c4ccccc34)ccc2O[C@H]1CN(C)Cc1ccc2c(c1)OCO2	7.8	0.1	38.9*	0.1	2.8

Source: PubChem (Broad Institute)
